Test results from PMC5248591 (Journal of Clinical Pharmacology, 2016).
Where “and” joins values, the source holds several entries; their conditions need not be identical. Identical values can stand only once. Like-named read-outs stand apart in the source and are kept apart here.

Assays:
ZAP70 = details: read-out: ZAP70 IC50; purified kinase assay; cited from earlier work
hind‐paw inflammation = details: rat CIA, p < 0.05, cited from earlier work
[1] = SAD study: plasma and urine pharmacokinetics after a single oral dose; type: in vivo, human; details: for Ae0‐96 / fe0‐96: urine, mean (SD); for Tmax / half-life / Cmax / AUC(0-t): human, plasma
PMA‐induced pERK Y204 = experiment: Rat whole blood phospho‐flow: PMA‐induced pERK Y204; type: cell-based; details: 5 μM
[2] = system: CD3/CD28‐induced T‐cell activation (ZAP70‐dependent); experiment: T‐cell activation; type: cell-based, human; details: MAD, steady state after 10 once‐daily doses
[3] = Safety and tolerability, SAD study
[4] = system: opRBC‐induced (FcγR) neutrophil ROS generation; experiment: Neutrophil oxidative burst induced by opRBC in whole blood in vitro; type: cell-based, human
[5] = system: PMA/PKC‐mediated pERK Y204; experiment: PMA‐induced pERK Y204 in B cells, specificity control, whole blood; type: cell-based, human; details: SAD 200‐ and 300‐mg cohorts combined
[6] = type: in vivo, human; details: for Fluctuation / Ae0‐24 / fe0‐24 / t1/2 / Cmax: mean (SD); for Ae0‐24 / fe0‐24: urine; for CL renal: urine and plasma
[7] = Safety and tolerability, MAD study; type: in vivo, human
[8] = system: PMA‐induced T‐cell activation (PKC‐dependent); experiment: T‐cell activation; type: cell-based, human; details: MAD, steady state after 10 once‐daily doses
[9] = system: LPS‐induced DC activation; experiment: Dendritic cell activation by LPS; type: cell-based, human; details: in vitro; 1 μM in Figure 5C
How it was run: (§1)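 Cells (0.5 × 10⁶/well) were preincubated 1 h with test compound, then stimulated overnight with 1 μg/mL LPS or antibody-opsonized sheep RBCs. CD80/86 and MHCII were read by flow cytometry; values are % of vehicle, n = 5.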

[10] = system: FcγR‐mediated DC activation; experiment: Dendritic cell activation by opsonized sheep red blood cells; type: cell-based, human; details: immature DCs from healthy donors, in vitro
How it was run: as §1

[11] = system: BCR/LYN‐mediated pSYK Y352; experiment: BCR signaling specificity control, pSYK Y352 in B cells, whole blood; type: cell-based, human
[12] = system: PMA/PKC‐induced B‐cell activation; experiment: PMA‐induced B‐cell activation; type: cell-based, human
[13] = system: fMLP‐mediated basophil degranulation; experiment: fMLP‐induced basophil degranulation; type: cell-based, human
relapsed CLL = details: cited from earlier work
DLBCL = details: phase 2 study in DLBCL; cited from earlier work
[14] = system: serum levels of CCL3 and CCL4; details: cited from earlier work
[15] = SAD 200‐ and 300‐mg cohorts combined
[16] = MAD, all dose levels, data not shown

CC(=O)O.NC(=O)c1cnc(N[C@@H]2CCCC[C@@H]2N)nc1Nc1cccc(-n2nccn2)c1 [PRT062607, 4‐((3‐(2H‐1,2,3‐triazol‐2‐yl)phenyl)amino)‐2‐(((1R,2S)‐2‐aminocyclohexyl)amino)pyrimidine‐5‐carboxamide acetate]
IC50 (ZAP70): 1.05 µM
% inhibition hind paw inflammation (hind‐paw inflammation; 10 mg/kg): 55%
% inhibition hind paw inflammation (hind‐paw inflammation; 15 mg/kg): 90%
Intersubject variability (%CV) of Cmax and AUClast ([1]; SAD, 6 out of 7 dose cohorts): < 40%
Ae0‐96 ([1]; SAD, single oral 30 mg): 0.4 (0.3) mg
fe0‐96 ([1]; SAD, single oral 30 mg): 1.5 (0.9) %
Ae0‐96 ([1]; SAD, single oral 100 mg): 2.4 (0.5) mg
fe0‐96 ([1]; SAD, single oral 100 mg): 2.4 (0.5) %
Ae0‐96 ([1]; SAD, single oral 200 mg): 4.3 (0.8) mg
fe0‐96 ([1]; SAD, single oral 200 mg): 2.2 (0.4) %
Ae0‐96 ([1]; SAD, single oral 300 mg): 7.0 (2.0) mg
fe0‐96 ([1]; SAD, single oral 300 mg): 2.3 (0.7) %
Ae0‐96 ([1]; SAD, single oral 400 mg): 20.2 (14.3) mg
fe0‐96 ([1]; SAD, single oral 400 mg): 5.1 (3.6) %
Tmax ([1]; oral): 1 to 4 h
half-life ([1]; oral): 57 to 94 h
Cmax ([1]; po, 3 mg): 1.5 ng/mL
Tmax ([1]; po, 3 mg): 1 h
AUC(0-t) ([1]; po, 10 mg): 150 ng·h/mL
Cmax ([1]; po, 10 mg): 10.5 ng/mL
Tmax ([1]; po, 10 mg): 1 h
half-life ([1]; po, 10 mg): 57.1 h
AUC(0-t) ([1]; po, 30 mg): 878 ng·h/mL
Cmax ([1]; po, 30 mg): 42.9 ng/mL
Tmax ([1]; po, 30 mg): 1 h
half-life ([1]; po, 30 mg): 56.7 h
AUC(0-t) ([1]; po, 100 mg): 5400 ng·h/mL
Cmax ([1]; po, 100 mg): 263 ng/mL
Tmax ([1]; po, 100 mg): 2 h
half-life ([1]; po, 100 mg): 69.8 h
AUC(0-t) ([1]; po, 200 mg): 13700 ng·h/mL
Cmax ([1]; po, 200 mg): 629 ng/mL
Tmax ([1]; po, 200 mg): 2 h
half-life ([1]; po, 200 mg): 77.2 h
AUC(0-t) ([1]; po, 300 mg): 11800 ng·h/mL
Cmax ([1]; po, 300 mg): 558 ng/mL
Tmax ([1]; po, 300 mg): 2.1 h
half-life ([1]; po, 300 mg): 93.8 h
AUC(0-t) ([1]; po, 400 mg): 22300 ng·h/mL
Cmax ([1]; po, 400 mg): 996 ng/mL
Tmax ([1]; po, 400 mg): 4 h
half-life ([1]; po, 400 mg): 65.1 h
inhibition of PMA‐induced pERK Y204 (PMA‐induced pERK Y204): inability
effect on CD3/CD28‐induced T‐cell activation [2]: no effect
overall safety and tolerability ([3]; SAD and MAD, entire range of doses): safe and well tolerated
serious adverse events ([3]; SAD, 3 to 400 mg): no serious adverse events
number of reported TEAEs ([3]; SAD, 200‐mg dose group): 15
subject incidence of TEAEs ([3]; SAD, 200‐mg dose group): 67%
number of reported TEAEs ([3]; SAD, 300‐mg dose group): 7
subject incidence of TEAEs ([3]; SAD, 300‐mg dose group): 67%
number of reported TEAEs ([3]; SAD, 400‐mg dose group): 3
subject incidence of TEAEs ([3]; SAD, 400‐mg dose group): 17%
moderate intensity TEAEs (dizziness, headache, musculoskeletal pain) ([3]; SAD, all PRT062607 doses): 3
subjects with abdominal pain ([3]; SAD, all PRT062607 doses): 3 subjects
subjects with diarrhea ([3]; SAD, all PRT062607 doses): 3 subjects
subjects with dizziness ([3]; SAD, all PRT062607 doses): 3 subjects
subjects with headache ([3]; SAD, all PRT062607 doses): 6 subjects
subjects with nausea ([3]; SAD, all PRT062607 doses): 3 subjects
subjects with rhinitis ([3]; SAD, all PRT062607 doses): 2 subjects
number of TEAEs ([3]; SAD, all subjects receiving PRT062607): 37
subjects reporting TEAEs ([3]; SAD, all subjects receiving PRT062607 (17/42)): 40%
opRBC‐induced ROS formation, concentration‐dependent ([4]; replicate experiments, different donors): inhibited
opRBC‐induced ROS generation ([4]; whole blood pretreated with 4 μM): completely abrogated
inhibition of PMA‐mediated pERK Y204 [5]: No consistent inhibition
Fluctuation ([6]; MAD day 10, 11 mg once daily): 90.7 (43.9) %
Tmax ([6]; MAD day 10, 11 mg once daily, median (min, max)): 1.5 (0.5, 2.0) Hours
Ae0‐24 ([6]; MAD day 10, 11 mg once daily): 0.4 (0.1) mg
fe0‐24 ([6]; MAD day 10, 11 mg once daily): 3.3 (1.3) %
Fluctuation ([6]; MAD day 10, 33 mg once daily): 88.0 (15.9) %
Tmax ([6]; MAD day 10, 33 mg once daily, median (min, max)): 1.5 (1.0, 2.1) Hours
Ae0‐24 ([6]; MAD day 10, 33 mg once daily): 1.3 (0.0) mg
fe0‐24 ([6]; MAD day 10, 33 mg once daily): 4.0 (0.1) %
Fluctuation ([6]; MAD day 10, 66 mg once daily): 98.8 (24.1) %
t1/2 ([6]; MAD day 10, 66 mg once daily): 61.3 Hours and 61.3 (10.2) Hours
Tmax ([6]; MAD day 10, 66 mg once daily, median (min, max)): 4.0 (2.0, 4.0) Hours
Ae0‐24 ([6]; MAD day 10, 66 mg once daily): 3.7 (0.6) mg
fe0‐24 ([6]; MAD day 10, 66 mg once daily): 5.6 (1.0) %
Fluctuation ([6]; MAD day 10, 110 mg once daily): 92.8 (30.7) %
t1/2 ([6]; MAD day 10, 110 mg once daily): 75.3 Hours and 75.3 (11.2) Hours
Tmax ([6]; MAD day 10, 110 mg once daily, median (min, max)): 3.0 (3.0, 6.0) Hours
Ae0‐24 ([6]; MAD day 10, 110 mg once daily): 6.96 (1.7) mg
fe0‐24 ([6]; MAD day 10, 110 mg once daily): 6.3 (1.5) %
intersubject variability (CV%) for exposure parameters ([6]; MAD steady state, all dose cohorts): ≤ 45%
steady state achieved ([6]; MAD, trough levels days 4, 7, 8, 9, 10): ≤ 7 days
Tmax ([6]; human, plasma, oral): 1.5 to 4 h
AUC ([6]; human, plasma, oral, 11 mg): 507 ng·h/mL
Cmax ([6]; human, plasma, oral, 11 mg, MAD day 10, 11 mg once daily): 32.6 ng/mL
AUC ([6]; human, plasma, oral, 33 mg): 1810 ng·h/mL
Cmax ([6]; human, plasma, oral, 33 mg, MAD day 10, 33 mg once daily): 118 ng/mL
AUC ([6]; human, plasma, oral, 66 mg): 4630 ng·h/mL
Cmax ([6]; human, plasma, oral, 66 mg, MAD day 10, 66 mg once daily): 317 ng/mL
AUC ([6]; human, plasma, oral, 110 mg): 8490 ng·h/mL
Cmax ([6]; human, plasma, oral, 110 mg, MAD day 10, 110 mg once daily): 557 ng/mL
CL renal ([6]; human, oral, 11 mg): 0.2 mL/min/kg
CL renal ([6]; human, oral, 33 mg): 0.2 mL/min/kg
CL renal ([6]; human, oral, 66 mg): 0.2 mL/min/kg
CL renal ([6]; human, oral, 110 mg): 0.2 mL/min/kg
serious adverse events ([7]; 11 to 110 mg once daily for 10 days): no SAEs
AEs considered by the investigator related to the study drug ([7]; 71 of 96 AEs): 74%
number of AEs reported ([7]; all PRT062607 doses): 96
subjects reporting AEs ([7]; all PRT062607 doses (13 subjects)): 54.2%
effect on PMA‐induced T‐cell activation [8]: no effect
inhibition of LPS‐induced DC activation [9]: No inhibition
effect on FcγR‐mediated (opRBC) DC activation, surface CD80/86 and MHCII [10]: inhibited
inhibition of BCR‐mediated pSYK Y352 [11, 15]: No consistent inhibition
inhibition of LYN‐mediated pSYK ([11]; SAD study, versus plasma concentration): No concentration‐dependent inhibition
effect on PMA stimulation (SYK‐independent) [12, 16]: no effect
inhibition of PMA‐induced B‐cell activation [12, 15]: no inhibition
effect on fMLP stimulation (SYK‐independent) [13, 16]: no effect
inhibition of fMLP‐mediated basophil degranulation [13, 15]: No inhibition

c1cn2cc(-c3ccc4cn[nH]c4c3)nc(Nc3ccc(N4CCOCC4)cc3)c2n1 [GS9973]
Duration of response (relapsed CLL; majority of responding patients): greater than 6 months
patients achieving decreased adenopathy (relapsed CLL; phase 2, relapsed CLL): 94.5%
patients having experienced a partial response (relapsed CLL; phase 2, relapsed CLL): 61.5%

COc1cc(Nc2ncc(F)c(Nc3ccc4c(n3)N(COP(=O)(O)O)C(=O)C(C)(C)O4)n2)cc(OC)c1OC [fostamatinib]
overall response rate (DLBCL): 3%

C=CC(=O)N1CCC[C@@H](n2nc(-c3ccc(Oc4ccccc4)cc3)c3c(N)ncnc32)C1 [ibrutinib]
inhibition of serum CCL3 and CCL4 markers [14]: > 90%
